Assay: Toxicity liver stage against HepG2, at 10uM
Type: cell-based
Set-up: test concentration 10 uM, cell line HepG2-A16-CD81EGFP
Settings: human, HepG2-A16-CD81EGFP cells; read-out: INHIBITION
Summary of the method: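 Uninfected HepG2-A16-CD81EGFP cells, 3 × 10^3 per well, 1536-well, plated on prespotted compound at 10 μM final, parasite-free screening media added to match infected plates; puromycin 10 μM positive, DMSO 0.5% negative; run in parallel with 48 h PbLuc assay at 37 °C, 5% CO2; viability by CellTiter-Glo luminescence, normalized to controls.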

In order of rising cytotoxicity at 10 µM:
1. O=C(CS(=O)(=O)C1CCCC1)NC(c1ccc(F)cc1)C1CC1 (stereo unspecified)  -159%
2. c1cc(-c2ccc(CN3CCCC4(CCNC4)C3)s2)[nH]n1 (stereo unspecified)  -152%
3. CCCS(=O)(=O)N1C[C@@H]2CN(Cc3ccco3)CCO[C@@H]2C1  -142%
4. COCCN(Cc1sccc1C)C(=O)COc1cccnc1  -138%
5. CCCc1n[nH]c(=O)n1Cc1ccc(OC)cc1  -130%
6. CCCOCCN1CCc2[nH]c(-c3ccc(OC)cc3)nc2C1  -113%
7. O=C(CCSc1ccc(F)cc1)N1CCN(c2cnccn2)CC1  -42.8%
8. Cc1nc(CNC(=O)NCC(O)c2cccc(Cl)c2)cs1 (stereo unspecified)  -16.1%
9. COCCn1ccnc1C1CCCN(C(=O)c2cccnc2SC)C1 (stereo unspecified)  -14.2%
10. O=C(CCCc1ccccc1)Nc1cnc(N2CCOCC2)nc1  -13.9%
11. Cc1ccc(C2(CN3CCN(Cc4cncn4C)CC3)CC2)cc1  -13.1%
12. O=C(COCC1CC1)Nc1ncn(CC(=O)N2CCCCCC2)n1  -11.9%
13. CN1CCN(c2ccc(F)cc2NC(=O)NCC[S+](C)[O-])CC1 (stereo unspecified)  -10.7%
14. CC(C)(C)c1n[nH]c(C2CN(C(=O)CCc3cccs3)CCO2)n1 (stereo unspecified)  -10.6%
15. CN1CCC(CNC(=O)NCc2ccc(F)cc2)CC1  -10.1%
16. O=C(NCc1ccccc1)N1CCC2(CC(=O)N(c3ccsc3)C2)C1 (stereo unspecified)  -9.64%
17. Cc1nc(CN(Cc2ccc3c(c2)OCCO3)C2CCCC2)no1  -9.19%
18. CC(=O)N1CCc2[nH]cnc2C12CCN(CC1CCOC1)CC2 (stereo unspecified)  -8.46%
19. O=C(C1CCOCC1)N1CC[C@@](O)(c2ccccc2)[C@H]2CCCC[C@@H]21  -8.35%
20. CCc1ncc2c(n1)CN(CC(O)COc1ccc(C#N)cc1)CC2 (stereo unspecified)  -7.65%
21. CC[C@H](C)[C@H](NC(=O)Cc1csc(-c2cccc(Cl)c2)n1)C(=O)O  -7.48%
22. Cn1cnc2cc(C(=O)NS(=O)(=O)c3ccccc3Cl)ccc21  -7.43%
23. CS(=O)(=O)NC1CCN(C(=O)c2ccc(Br)o2)C1 (stereo unspecified)  -7.03%
24. CS(=O)(=O)NC1CCN(C(=O)c2cnc(-c3cccnc3)nc2)CC1  -6.47%
25. COc1ccc(C2CCN(C(=O)c3ncccc3OC(C)C)C2)cc1 (stereo unspecified)  -6.45%
26. Cn1ccnc1C(NCc1ccc(Br)cc1)c1ccccc1 (stereo unspecified)  -6.39%
27. Cc1cnn(CCNCC(O)COc2c(Cl)cccc2Cl)c1 (stereo unspecified)  -5.4%
28. CCn1cc(NC(=O)NCC(C)(C)N2CCc3ccccc3C2)cn1  -5.16%
29. CN1CCN(C[C@H]2CC[C@@H](Cc3ccc4c(c3)OCO4)O2)CC1  -5.13%
30. CCCSc1ccccc1NC(=O)N1CCC(N2CCSCC2)CC1  -4.73%
31. COCCN1CC[C@]2(CN(Cc3cccnc3)C[C@H]2C)C1=O  -4.66%
32. Cc1nn2c(N3CCCC(C(N)=O)C3)cc(-c3ccccc3)nc2c1C (stereo unspecified)  -4.45%
33. CCC(C)(CC(=O)OC)NCc1noc(C)n1 (stereo unspecified)  -4.39%
34. CCn1c(C(=O)N2CCN(CC[S+](C)[O-])CC2)cc2ccccc21 (stereo unspecified)  -3.49%
35. Cc1noc([C@H]2COC[C@H]3CN(C(=O)Cc4ccsc4)C[C@H]32)n1  -3.26%
36. O=S1(=O)CCC(N(Cc2nc3ccccc3o2)Cc2cccs2)C1 (stereo unspecified)  -3.08%
37. O=C(Nc1cc(C(F)(F)F)c[nH]c1=O)N1CCOCC1  -3.03%
38. COCCN1CCC(CN(Cc2ccncc2)C2CCCCC2)CC1  -2.91%
39. Cn1cc(C2CCCN2C(=O)COCCc2ccccc2)cn1 (stereo unspecified)  -2.87%
40. CC(C(=O)NS(=O)(=O)Cc1cc(-c2ccccc2)no1)C1CC1 (stereo unspecified)  -2.72%
41. Cc1cc(CC(=O)NCc2ccnc(OCC(F)(F)F)c2)no1  -2.17%
42. CN(C)C(C(=O)N1CCCN(C(=O)C2CCC2)CC1)c1ccccc1F (stereo unspecified)  -2.11%
43. O=C1COC2(CCN(CC3CC3)CC2)CN1c1cncnc1  -1.87%
44. O=C(O)c1c[nH]c2cc(NS(=O)(=O)c3cc(F)ccc3Cl)ccc12  -1.43%
45. FC(F)(F)c1ccnc(N2CCCOCC2)c1  -1.41%
46. NC(=O)c1cc(CC2CCCN(c3cnccn3)C2)ncn1 (stereo unspecified)  -1.15%
47. COc1ccc(F)cc1C(C)NC(=O)Nc1nnc(C)s1 (stereo unspecified)  -1.01%
48. Cc1nc(CO[C@@H]2CN(Cc3cccs3)[C@@H]3COC[C@@H]32)cs1  -0.646%
49. Cn1cccc1C(=O)N1CCN(Cc2ccncc2)c2ncccc2C1  -0.395%
50. CCC(CC)NC(=O)c1cncc(Br)c1  -0.211%
51. CCc1cnc(CN(C)C2CCN(CC(=O)Nc3cc(C)on3)C2)o1 (stereo unspecified)  0.2%
52. COCc1ccccc1NC(=O)NC(C)c1ccc(C)o1 (stereo unspecified)  0.205%
53. COc1ccccc1-c1c[nH]c(C2CCCN2)n1 (stereo unspecified)  0.276%
54. CCC(C)NC(=O)Nc1cccc(OC)c1 (stereo unspecified)  0.554%
55. Cc1cc2cc(Nc3c(C#N)c(=O)n(C)c(=O)n3C)ccc2[nH]1  1.11%
56. Cc1ncnc2c1CCN(Cc1cccs1)CC2  1.17%
57. CC(NC(=O)COc1ccc(Cl)cc1Cl)c1nncn1C(C)C (stereo unspecified)  1.67%
58. c1ccc(OCCNC2CCN(c3ncccn3)CC2)cc1  1.85%
59. O=C(CC1CCCC1)N1C[C@H](OCc2ccncc2)[C@H]2OCCC[C@H]21  2.75%
60. O=C(NC[C@]12COC[C@H]1CN(Cc1cccnc1)C2)c1ccsc1  2.95%
61. Cc1nc(CN2CCc3ncnc(C4CCOC4)c3CC2)cs1 (stereo unspecified)  3.05%
62. COCCN1CCC2(CC1)CN(C(C)=O)c1ccc(C)cc12  3.77%
63. Cc1ccccc1CCC1CCCN(C(=O)Cc2cc(=O)[nH]c(N)n2)C1 (stereo unspecified)  4.6%
64. Cc1nnc(CN(Cc2ccccc2Br)C2CC2)o1  5.2%
65. c1cnc(N2CC[C@@H]3CN(Cc4ccncc4)CCO[C@@H]3C2)nc1  5.53%
66. COc1cccc2c1ccn2CCNC(=O)C(C)C  5.66%
67. COC[C@]1(O)CCN(c2cc(OC)ncn2)CC1(C)C  5.66%
68. CC(C)=CCS(=O)(=O)Cc1ccn(-c2cccc(F)c2)n1  6.37%
69. CSc1cc(CNC(=O)CCOc2ccccc2C)ccn1  6.72%
70. CC(C)n1nc(Cn2cccn2)c2c1CN(C1CCOCC1)C2  6.98%
71. CC(C)NC(=O)C1CCN(Cn2ccc(-c3ccc(F)cc3)n2)CC1  7.07%
72. Cc1cccc(C2(CNC(=O)C(C)NC(N)=O)CCCC2)c1 (stereo unspecified)  7.19%
73. Cn1cnc2c1C(COCC1CC1)CN(c1ncccn1)C2 (stereo unspecified)  7.22%
74. Cc1ccc(-c2cnc(CCC(=O)NCCN3CCOCC3)o2)cc1C  7.36%
75. CC(c1ccncc1)N(CCN(C)C)C(=O)Nc1ccc(Cl)c(Cl)c1 (stereo unspecified)  7.41%
76. Cc1cc(NC(=O)CNC(C)(C)c2ccc3c(c2)OCO3)on1  7.51%
77. CCN(CC1CCCN(CCc2cccc(OC)c2)C1)C(=O)CSC (stereo unspecified)  8.76%
78. COc1c(NC(=O)C(C)CCOc2ccccc2)c(C)nn1C (stereo unspecified)  8.96%
79. Cc1ncsc1C(=O)N1CCC(O)(Cn2c(C)cc3ccncc32)CC1  9.59%
80. CS(=O)(=O)NC[C@@H]1OC[C@H]2CN(C(=O)c3ccccc3)CC[C@H]21  10.3%
81. Cc1ncccc1OCC(=O)N1CCN[C@H]2CS(=O)(=O)C[C@H]21  13.1%
